Measurements taken from ChEMBL document CHEMBL1125320, “Imidazole-5-acrylic acids: potent nonpeptide angiotensin II receptor antagonists designed using a novel peptide pharmacophore model” (J Med Chem, 1992).

Legend:
[1] = system: Rattus norvegicus; assay: Compound was evaluated in vivo, for the dose that produced 50% inhibition of the pressor response to AII in conscious normotensive rats after iv administration; assay type: functional; settings: read-out: ID50 (the source's name)
Summary of the method: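 Conscious normotensive rats with indwelling femoral arterial and venous catheters were tested 2-3 days after surgery while in a restrainer, with continuous arterial pressure recording. The MAP rise to iv angiotensin II 250 ng/kg was measured at time points before and after iv compound at 0.3-300 mg/kg.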

[2] = molecular target: T1, Angiotensin II receptor (Rattus norvegicus, UniProt P29089+P25095+P35351); assay: Inhibition of [125I]angiotensin II specific binding to rat mesenteric arteries; assay type: protein assay
T1 sequence (P29089 whole entry): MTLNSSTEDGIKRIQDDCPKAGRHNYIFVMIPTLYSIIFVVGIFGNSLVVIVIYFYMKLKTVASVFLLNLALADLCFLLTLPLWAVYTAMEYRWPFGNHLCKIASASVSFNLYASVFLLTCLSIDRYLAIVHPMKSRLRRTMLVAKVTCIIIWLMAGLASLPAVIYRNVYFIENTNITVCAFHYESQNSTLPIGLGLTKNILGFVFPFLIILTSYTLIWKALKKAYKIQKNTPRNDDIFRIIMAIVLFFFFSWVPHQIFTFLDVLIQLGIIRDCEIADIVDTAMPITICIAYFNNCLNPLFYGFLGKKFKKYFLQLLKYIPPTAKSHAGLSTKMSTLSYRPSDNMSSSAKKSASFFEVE
T1 sequence (P25095 whole entry): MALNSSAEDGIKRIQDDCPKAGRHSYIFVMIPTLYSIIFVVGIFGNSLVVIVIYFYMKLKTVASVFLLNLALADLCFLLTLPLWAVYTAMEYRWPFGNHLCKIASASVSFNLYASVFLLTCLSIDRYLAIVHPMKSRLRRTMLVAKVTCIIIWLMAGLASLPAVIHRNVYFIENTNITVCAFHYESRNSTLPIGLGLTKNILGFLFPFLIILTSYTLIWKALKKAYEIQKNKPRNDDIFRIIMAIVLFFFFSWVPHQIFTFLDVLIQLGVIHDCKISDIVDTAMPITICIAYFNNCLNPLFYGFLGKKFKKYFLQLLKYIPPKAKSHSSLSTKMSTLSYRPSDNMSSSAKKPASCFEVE
T1 sequence (P35351 whole entry): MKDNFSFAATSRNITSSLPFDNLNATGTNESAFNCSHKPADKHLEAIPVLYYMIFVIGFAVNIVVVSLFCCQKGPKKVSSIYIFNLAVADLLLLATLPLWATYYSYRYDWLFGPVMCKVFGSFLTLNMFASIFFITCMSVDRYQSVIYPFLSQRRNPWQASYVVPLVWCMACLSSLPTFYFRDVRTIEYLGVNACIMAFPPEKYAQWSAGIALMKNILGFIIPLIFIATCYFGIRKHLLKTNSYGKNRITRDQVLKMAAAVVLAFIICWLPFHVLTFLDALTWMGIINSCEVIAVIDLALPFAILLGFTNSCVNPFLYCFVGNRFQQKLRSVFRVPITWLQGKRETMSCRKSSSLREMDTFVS

[3] = molecular target: Angiotensin II receptor (Oryctolagus cuniculus); assay: Inhibition of angiotensin II induced vasoconstriction of rabbit aorta
[4] = molecular target: T2, Type-1 angiotensin II receptor (Oryctolagus cuniculus) (UniProt P34976); assay: (§1) Compound was evaluated for the inhibition of Angiotensin II receptor induced vasoconstriction of the rabbit aorta; assay type: tissue-based
T2 sequence (whole entry): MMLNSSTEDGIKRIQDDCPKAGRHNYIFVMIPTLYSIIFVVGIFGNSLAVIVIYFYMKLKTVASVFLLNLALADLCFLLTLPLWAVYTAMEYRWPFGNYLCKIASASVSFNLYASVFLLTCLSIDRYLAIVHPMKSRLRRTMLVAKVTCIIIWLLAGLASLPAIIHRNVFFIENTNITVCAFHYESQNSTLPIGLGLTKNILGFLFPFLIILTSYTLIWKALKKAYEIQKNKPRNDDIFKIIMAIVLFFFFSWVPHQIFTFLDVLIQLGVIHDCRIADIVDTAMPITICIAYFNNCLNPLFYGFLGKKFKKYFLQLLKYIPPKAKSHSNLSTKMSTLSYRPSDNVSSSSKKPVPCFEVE
Summary of the method: (§2)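 Isolated rabbit aorta ring segments mounted on metal supports attached to force displacement transducers. Cumulative angiotensin II concentration-response curves were run without antagonist or after a 30-min antagonist incubation.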

[5] = molecular target: T3, Type-1 angiotensin II receptor B (Rattus norvegicus, UniProt P29089); assay: Inhibition of [125I]angiotensin II receptor specific binding to rat mesenteric arteries
T3 sequence (P29089 whole entry): T1 sequence (P29089 whole entry)

[6] = molecular target: T3, Type-1 angiotensin II receptor B; assay: Compound was evaluated for the inhibition of [125I]AII specific binding to rat mesenteric arteries
Summary of the method: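 Particulate fraction from rat mesenteric arteries incubated in Tris buffer with 80 pM [125I]angiotensin II, with or without antagonist, for 1 h at 25 °C. The incubation was stopped by rapid filtration, and filter-bound radioligand was counted on a γ counter. Inhibition of specific binding; n = 3-5.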

[7] = molecular target: T2, Type-1 angiotensin II receptor (Oryctolagus cuniculus); assay: (§3) Compound was evaluated for the inhibition of AII-induced vasoconstriction of the rabbit aorta; assay type: tissue-based; summary of the method: as §2
[8] = molecular target: T2, Type-1 angiotensin II receptor (Oryctolagus cuniculus); assay: as §3; summary of the method: as §2
[9] = molecular target: Angiotensin II receptor (Oryctolagus cuniculus); assay: Compound was evaluated for the inhibition of Angiotensin II receptor, induced vasoconstriction of the rabbit aorta
[10] = molecular target: T2, Type-1 angiotensin II receptor (Oryctolagus cuniculus); assay: as §3; assay type: functional, tissue-based; summary of the method: as §2
[11] = system: Rattus norvegicus; assay: Compound was evaluated in vivo, for the dose that produced 50% inhibition of the pressor response to AII in conscious normotensive rats after intraduodenal administration; assay type: functional; settings: read-out: ID50 (the source's name)
[12] = molecular target: T2, Type-1 angiotensin II receptor (Oryctolagus cuniculus); assay: as §1; assay type: functional, tissue-based; summary of the method: as §2

| IC50 [2] [nM] | Kb [3] [nM] | Structure (SMILES) | other results |
| --- | --- | --- | --- |
| – | – | CCCCc1ncc(CC(=O)O)n1Cc1ccccc1Cl | ED50 [1]: 22.5 mg/kg |
| 810 | 120 | CCCCc1ncc(/C=C(\Cc2ccc(OC)cc2)C(=O)O)n1Cc1ccccc1Cl | ED50 [1]: 9 mg/kg |
| 33900 | 4800 | CCCCc1ncc(-c2cccc(C(=O)O)c2)n1Cc1ccccc1Cl | – |
| – | – | CCCCc1nc(Cl)c(CC(=O)O)n1Cc1ccccc1Cl | Kb [4]: 2700 nM; ED50 [1]: 30 mg/kg |
| 14600 | 590 | CCCCc1ncc(/C=C(\Cc2ccc(N(C)C)cc2)C(=O)O)n1Cc1ccccc1Cl | – |
| – | 280 | CCCCc1ncc(/C=C(\Cc2sccc2C)C(=O)O)n1Cc1ccccc1Cl | IC50 [5]: 730 nM |
| 150 | 170 | CCCCc1ncc(/C=C(\Cc2ccncc2)C(=O)O)n1Cc1ccccc1Cl | ED50 [1]: 5.9 mg/kg |
| 470 | 130 | CCCCc1ncc(/C=C(\Cc2ccc3c(c2)OCO3)C(=O)O)n1Cc1ccccc1Cl | ED50 [1]: 9.4 mg/kg |
| – | 130 | CCCCc1ncc(/C=C(\Cc2ccc(C)s2)C(=O)O)n1Cc1ccccc1Cl | IC50 [5]: 700 nM; ED50 [1]: 7.6 mg/kg |
| 8900 | 810 | CCCCc1ncc(/C=C\C(=O)O)n1Cc1ccccc1Cl | ED50 [1]: 15 mg/kg |
| 16500 | 2800 | CCCCc1ncc(CCC(=O)O)n1Cc1ccccc1Cl | – |
| 5200 | 610 | CCCCc1ncc(/C=C(/C(=O)O)C(Cc2ccccc2)c2cccs2)n1Cc1ccccc1Cl (stereo not drawn) | – |
| 1900 | 1700 | CCCCc1ncc(/C=C(\Cc2cc(OC)c(OC)c(OC)c2)C(=O)O)n1Cc1ccccc1Cl | – |
| 120 | 470 | CCCCc1ncc(/C=C(\Cc2ccc(O)cc2)C(=O)O)n1Cc1ccccc1Cl | – |
| 820 | 2900 | CCCCc1ncc(/C=C(\Cc2ccccn2)C(=O)O)n1Cc1ccccc1Cl | – |
| 124000 | 14000 | CCCCc1ncc(/C=C/C(=O)O)n1Cc1ccccc1Cl | – |
| – | – | CCCCc1ncc(/C=C(\Cc2cccc(Oc3ccccc3)c2)C(=O)O)n1Cc1ccccc1Cl | IC50 [6]: 10000 nM; Kb [7]: 18100 nM |
| 20100 | 600 | CCCCc1ncc(/C=C(/C(=O)O)c2ccccc2)n1Cc1ccccc1Cl | – |
| 21900 | 14600 | CCCCc1ncc(/C=C(\Cc2ccc3ccccc3c2)C(=O)O)n1Cc1ccccc1Cl | – |
| – | 320 | CCCCc1ncc(/C=C(\Cc2ccc(N)cc2)C(=O)O)n1Cc1ccccc1Cl | IC50 [5]: 3000 nM |
| > 100000 | 17200 | CCCCc1ncc(-c2ccccc2C(=O)O)n1Cc1ccccc1Cl | – |
| > 100000 | 14400 | CCCCc1ncc(/C=C(/Cc2ccco2)C(=O)O)n1Cc1ccccc1Cl | – |
| 4600 | 240 | CCCCc1ncc(/C=C(/C(=O)O)C(C)c2ccccc2)n1Cc1ccccc1Cl (stereo not drawn) | – |
| 19000 | 7000 | CCCCc1ncc(CCCCCC(=O)O)n1Cc1ccccc1Cl | – |

| IC50 [2] [nM] | Kb [3] [nM] | Structure (SMILES) | other results |
| --- | --- | --- | --- |
| – | 30 | CCCCc1ncc(/C=C(\Cc2cc(OC)cs2)C(=O)O)n1Cc1ccccc1Cl | IC50 [5]: 300 nM |
| 17000 | 11000 | CCCCc1ncc(CCCCC(=O)O)n1Cc1ccccc1Cl | – |
| – | – | CCCCc1ncc(/C=C(\Cc2ccccc2)C(=O)O)n1Cc1ccccc1Cl | IC50 [5]: 2600 nM; ED50 [1]: 14 mg/kg; Kb [8]: 64 nM |
| 1200 | 50 | CCCCc1ncc(/C=C(\Cc2ccco2)C(=O)O)n1Cc1ccccc1Cl | – |
| – | 1140 | CCCCc1ncc(/C=C(\Cc2ccccc2C)C(=O)O)n1Cc1ccccc1Cl | IC50 [5]: 5000 nM |
| 300 | 180 | CCCCc1ncc(/C=C(\Cc2cccnc2)C(=O)O)n1Cc1ccccc1Cl | ED50 [1]: 9.8 mg/kg |
| 3600 | 660 | CCCCc1ncc(/C(C)=C/C(=O)O)n1Cc1ccccc1Cl | – |
| > 10000 | 15000 | CCCCc1ncc(CCCC(=O)O)n1Cc1ccccc1Cl | – |
| – | 30 | CCCCc1ncc(/C=C(\Cc2ccc(OC)s2)C(=O)O)n1Cc1ccccc1Cl | IC50 [5]: 90 nM |
| 6800 | – | CCCCc1ncc(/C=C(\Cc2ccc(OC)c(OC)c2)C(=O)O)n1Cc1ccccc1Cl | Kb [9]: 620 nM |
| 810 | 270 | CCCCc1ncc(/C=C(\Cc2cccc(OC)c2)C(=O)O)n1Cc1ccccc1Cl | ED50 [1]: 10 mg/kg |
| – | 2300 | CCCCc1ncc(/C=C(/C(=O)O)C(c2ccccc2)c2cccs2)n1Cc1ccccc1Cl (stereo not drawn) | IC50 [5]: 2400 nM |
| – | – | CCCCc1ncc(/C=C(\Cc2ccsc2)C(=O)O)n1Cc1ccccc1Cl | IC50 [5]: 330 nM; ED50 [1]: 6.4 mg/kg |
| 250 | 310 | CCCCc1ncc(/C=C(\Cc2c[nH]cn2)C(=O)O)n1Cc1ccccc1Cl | ED50 [1]: 11 mg/kg |
| – | 13700 | CCCCc1ncc(/C=C(\Cc2ccc(Cl)c(Cl)c2)C(=O)O)n1Cc1ccccc1Cl | IC50 [5]: 25600 nM |
| – | – | CCCCc1ncc(/C=C(/Cc2ccccc2)C(=O)O)n1Cc1ccccc1Cl | Kb [10]: 8700 nM |
| – | 310 | CCCCc1ncc(/C=C(\Cc2ccc([N+](=O)[O-])cc2)C(=O)O)n1Cc1ccccc1Cl | IC50 [5]: 400 nM |
| 360 | 30 | CCCCc1ncc(/C=C(\Cc2ccoc2)C(=O)O)n1Cc1ccccc1Cl | – |
| 2900 | 420 | CCCCc1ncc(/C=C(\CCc2ccccc2)C(=O)O)n1Cc1ccccc1Cl | – |
| 58 | – | CCCCc1ncc(/C=C(\Cc2ccc(O)c(O)c2)C(=O)O)n1Cc1ccccc1Cl | Kb [10]: 140 nM; ED50 [11]: 20 mg/kg |
| 860 | – | CCCCc1ncc(/C=C(\CCc2cccs2)C(=O)O)n1Cc1ccccc1Cl | Kb [12]: 140 nM |
| 18700 | – | CCCCc1ncc(/C=C(/C(=O)O)C(CCCC)c2cccs2)n1Cc1ccccc1Cl (stereo not drawn) | Kb [10]: 3100 nM |
| 22300 | 970 | CCCCc1ncc(/C=C(\C)C(=O)O)n1Cc1ccccc1Cl | – |
| – | – | CCCCc1ncc(/C=C(\Cc2cccs2)C(=O)O)n1Cc1ccccc1Cl | ED50 [1]: 3.6 mg/kg |
